In ChEMBL document CHEMBL1131029, “Synthesis and in vitro efficacy of transferrin conjugates of the anticancer drug chlorambucil” (J Med Chem, 1998):

Legend:
Homo sapiens [1] = species: Homo sapiens; assay: Alkylating activity of compound remaining after 48 hours of incubation with 10% human blood serum; type: functional
Homo sapiens [2] = species: Homo sapiens; assay: Alkylating activity of compound remaining after 96 hours of incubation with 10% human blood serum; type: functional
[3] = Time required to reduce the alkylating activity of 10% human blood serum from its initial value by 50%.; type: ADME, Plasma
MOLT-4 = assay: In vitro inhibitory activity against acute lymphoblastic leukemia (MOLT4) cell line.; type: functional, cell-based; details: Homo sapiens
How it was run: (§1)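 MCF7 (trypsinized monolayer) or MOLT4 (suspension) cells in RPMI 1640 with 10% FCS, plated at 1.0 × 10^5 cells/mL and allowed 24 h recovery. Then 6 days continuous drug exposure, 0.15–40 µM, triplicate wells. Propidium iodide fluorescence read (ex 530/em 620) before and after freeze-kill; viable cells = FU2 − FU1; %T/C; IC50 as mean ± SD, n = 3.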

Homo sapiens [4] = species: Homo sapiens; assay: Alkylating activity of compound remaining after 24 hours of incubation with 10% human blood serum; type: functional
MCF7 = assay: In vitro inhibitory activity against mammary carcinoma (MCF-7) cell line.; type: functional, cell-based; details: Homo sapiens; how it was run: as §1

**Q.** With `C/C(=N\NC(=O)CCCc1ccc(N(CCCl)CCCl)cc1)c1cccc(N2C(=O)C=CC2=O)c1` as the molecule, how does the Activity (Homo sapiens [1]) read?
**A.** Its Activity is 13.7%.

**Q.** What about the Activity (Homo sapiens [2]) of the same molecule?
**A.** The Activity was 10.9%.

**Q.** What about the half-life [3] of the same molecule?
**A.** Its half-life is 4.5 h.

**Q.** What about the IC50 (MOLT-4) of the same molecule?
**A.** Its IC50 is 3.3 µM.

**Q.** What about the Activity (Homo sapiens [4]) of the same molecule?
**A.** The Activity was 22.9%.

**Q.** With `O=C(CCCc1ccc(N(CCCl)CCCl)cc1)Oc1cccc(N2C(=O)C=CC2=O)c1` as the molecule, how does the Activity (Homo sapiens [1]) read?
**A.** Its Activity is 15.2%.

**Q.** What about the Activity (Homo sapiens [2]) of the same molecule?
**A.** The Activity was 12.1%.

**Q.** And the half-life [3]?
**A.** Its half-life is 4.3 h.

**Q.** And the IC50 (MOLT-4)?
**A.** Its IC50 is 15.3 µM.

**Q.** And the Activity (Homo sapiens [4])?
**A.** Its Activity is 22.3%.

**Q.** Which results are given for `O=C(CCCc1ccc(N(CCCl)CCCl)cc1)N/N=C/CN1C(=O)C=CC1=O`?
**A.** Activity (Homo sapiens [1]): 19.5%; Activity (Homo sapiens [2]): 15.2%; half-life [3]: 4 h; IC50 (MOLT-4): 0.35 µM; Activity (Homo sapiens [4]): 25%; IC50 (MCF7): 6.8 µM

**Q.** With `O=C(CCCc1ccc(N(CCCl)CCCl)cc1)OCCN1C(=O)C=CC1=O` as the molecule, how does the Activity (Homo sapiens [1]) read?
**A.** The Activity was 13.8%.

**Q.** What about the Activity (Homo sapiens [2]) of the same molecule?
**A.** Its Activity is 11%.

**Q.** What about the half-life [3] of the same molecule?
**A.** The half-life was 3.1 h.

**Q.** What about the IC50 (MOLT-4) of the same molecule?
**A.** Its IC50 is 7.8 µM.

**Q.** What about the Activity (Homo sapiens [4]) of the same molecule?
**A.** The Activity was 20.9%.

**Q.** Which Activity (Homo sapiens [1]) does the source give for `O=C(CCCc1ccc(N(CCCl)CCCl)cc1)N/N=C/c1cccc(N2C(=O)C=CC2=O)c1` here?
**A.** Its Activity is 14.5%.

**Q.** And the Activity (Homo sapiens [2])?
**A.** The Activity was 13.4%.

**Q.** What about the half-life [3] of the same molecule?
**A.** The half-life was 5.9 h.

**Q.** And the IC50 (MOLT-4)?
**A.** Its IC50 is 7.5 µM.

**Q.** And the Activity (Homo sapiens [4])?
**A.** The Activity was 24.1%.

**Q.** And the IC50 (MCF7)?
**A.** The IC50 was 35.5 µM.

**Q.** Which Activity (Homo sapiens [1]) does the source give for `O=C(O)CCCc1ccc(N(CCCl)CCCl)cc1` [CHLORAMBUCIL] here?
**A.** The Activity was 6.6%.

**Q.** What about the half-life [3] of the same molecule?
**A.** Its half-life is 4.5 h.

**Q.** And the IC50 (MOLT-4)?
**A.** The IC50 was 6.3 µM.

**Q.** And the Activity (Homo sapiens [4])?
**A.** The Activity was 12.2%.

**Q.** What about the IC50 (MCF7) of the same molecule?
**A.** The IC50 was 24.6 µM.
